Our source for the IC50 values is PubChem BioAssay AID602425 (Sanford-Burnham Center for Chemical Genomics, 2012).

Active and inactive are the calls of the source.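 The calls were made as follows: active = IC50 of 80 µM or lower; inactive = the rest.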

This assay has as its target glucose-6-phosphate dehydrogenase-6-phosphogluconolactonase (PfGluPho) [Plasmodium falciparum 3D7]. As to the kind of experiment: PfG6PD enzyme inhibitors, kinetic orthogonal readout, SAR follow-up, orthogonal assay for PfG6PD antimalarial inhibitor project, biochemical, kinetic direct NADPH detection, set 3 (AID 602425). The conditions noted are these: recombinant PfG6PDH, direct NADPH fluorescence kinetic. The essentials: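 Timing: reads at 5-min intervals; Test system: PfG6PDH, the glucose-6-phosphate dehydrogenase of Plasmodium falciparum; Buffer or medium: Tris-HCl pH 7.5 buffer with MgCl2, Tween 20, BSA; Signal: NADPH fluorescence, 340 nm excitation, 450 nm emission; Reagent: G6P 20 µM and NADP 3 µM final; Dosing: test compounds in dose-response series.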

As usually defined, the IC50 is the concentration at which inhibition is half-maximal. On to `CCN1CCC[C@@H]1CNC(=O)c1ccc2c(c1)NC(=O)c1cc(F)ccc1S2`, for which the IC50 was 49.1 µM.

Regarding `CN1CCCCC1CNC(=O)c1ccc2c(c1)NC(=O)c1ccccc1S2` (configuration not stated), the concentration for half-maximal inhibition (IC50) is 71.4 µM.

Regarding `CCCCN1CCCC1CNC(=O)c1ccc2c(c1)NC(=O)c1ccccc1S2` (configuration not stated), the IC50 is 18.5 µM.

Turning to `CN1CCCC1CNC(=O)c1ccc2c(c1)NC(=O)c1ccccc1S2` (configuration not stated), the IC50 was 23.3 µM.

`CN1CCC(NC(=O)c2ccc3c(c2)NC(=O)c2ccccc2S3)C1` (configuration not stated): the IC50 is > 80 µM (inactive).

`CCN1CCC[C@@H]1CNC(=O)c1ccc2c(c1)NC(=O)c1cc(C)ccc1S2`: the IC50 is 24.4 µM.

For `CCN1CCC[C@@H]1CNC(=O)c1ccc2c(c1)NC(=O)c1ccc(F)cc1S2`, the IC50 is 4.34 µM.

Regarding `CCCCCCN1CCCC1CNC(=O)c1ccc2c(c1)NC(=O)c1ccccc1S2` (configuration not stated), the IC50 was 42.2 µM.

Turning to `CCCN1CCCCC1CNC(=O)c1ccc2c(c1)NC(=O)c1ccccc1S2` (configuration not stated), the IC50 is 62.6 µM.

`CCCN1CCC[C@@H]1CNC(=O)c1ccc2c(c1)NC(=O)c1ccccc1S2`: the 50% inhibitory concentration (IC50) is 11.4 µM.

In the case of `O=C(NCC1CCCCN1)c1ccc2c(c1)NC(=O)c1ccccc1S2` (configuration not stated), the half-maximal inhibitory concentration (IC50) was 41.4 µM.

Consider `CCN1CCC[C@@H]1CNC(=O)c1ccc2c(c1)NC(=O)c1ccccc1N2`, for which the IC50 is > 80 µM (inactive).

Regarding `O=C(NC[C@H]1CCCN1)c1ccc2c(c1)NC(=O)c1ccccc1S2`, the IC50 was 40.3 µM.

Take `CCN1CCC(NC(=O)c2ccc3c(c2)NC(=O)c2ccccc2S3)C1` (configuration not stated): the IC50 was > 80 µM (inactive).

Turning to `CCN1CCC[C@@H]1CNC(=O)c1ccc2c(c1)NC(=O)c1cccc(C)c1S2`, the IC50 was 0.212 µM.

On to `CCCN1CCC(NC(=O)c2ccc3c(c2)NC(=O)c2ccccc2S3)C1` (configuration not stated), for which the IC50 was > 80 µM (inactive).

Consider `CCN1CCCCC1CNC(=O)c1ccc2c(c1)NC(=O)c1ccccc1S2` (configuration not stated), for which the IC50 was > 80 µM (inactive).
